In ChEMBL document CHEMBL3259806, “Design, synthesis and biological evaluation of novel tripeptidyl epoxyketone derivatives constructed from β-amino acid as proteasome inhibitors” (Bioorg Med Chem, 2014):
pIC50: −log10 of the molar value. Activity calls are given as the source filed them. No cut-off for these calls is given here.

Tests used:
[1] = target: 26S proteasome (Homo sapiens) (UniProt Q99460+P49721+P20618+P28074+P28062+P28065+P28072+O00487+P25786+P25787+P25788+P25789+P28066+P60900+O14818+Q8TAA3+P40306+A5LHX3+P49720+P28070+Q99436+Q16186+P35998+P62191+P43686+P62333+P17980+P62195+Q13200+O43242+O00232+O00231+Q15008+P51665+Q9UNM6+P55036+P48556+P60896); test: Inhibition of chymotrypsin-like enzyme activity of purified human 20S proteasome using Suc-Leu-Leu-Val-Tyr-AMC as substrate at 1 ug/ml by fluorescence method; format: protein-complex assay
How it was run: (§1)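 Purified human 20S proteasome preincubated with compound for 15 min. Fluorogenic substrate Suc-Leu-Leu-Val-Tyr-AMC (50 µM) then added to read chymotrypsin-like activity.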

[2] = target: 26S proteasome; test: Inhibition of chymotrypsin-like enzyme activity of purified human 20S proteasome using Suc-Leu-Leu-Val-Tyr-AMC as substrate by fluorescence method; format: protein-complex assay; how it was run: as §1
[3] = tested on: RPMI-8226; test: Cytotoxic activity against human RPMI8226 cells after 72 hrs by MTS assay; format: functional, cell-based; conditions: RPMI-8226, 72 h
How it was run: (§2)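 100 µL cell suspension (10⁴ cells/well) seeded in 96-well plates; compound exposure 72 h, then MTS at 0.5 mg/mL final for 2–4 h. Absorbance read at 490 nm with 690 nm background subtraction. Growth inhibitory ratio = (A_control − A_sample)/A_control.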

[4] = Cytotoxic activity against human NCI-H929 cells after 72 hrs by MTS assay; format: functional, cell-based; conditions: NCI-H929, 72 h; how it was run: as §2
[5] = tested on: RPMI-8226; test: Induction of apoptosis human RPMI8226 cells assessed as PARP cleavage at 100 nM after 12 hrs by Western blot analysis; format: functional, cell-based
How it was run: (§3)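 RPMI 8226 cells in 6-well plates exposed to compounds for 12 h; DMSO as vehicle control. Cells rinsed twice in ice-cold PBS and lysed in 1× SDS loading buffer. Lysates run on 10% SDS–PAGE and transferred to PVDF. Blocked 1 h in 5% milk, primary antibodies 2 h, secondary 1 h, ECL detection. Probed for poly-ubiquitin, PARP, cleaved PARP, β-actin.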

[6] = tested on: RPMI-8226; test: Induction of apoptosis human RPMI8226 cells assessed as accumulation of poly-ubiquitin at 100 nM after 12 hrs by Western blot analysis; format: functional, cell-based; how it was run: as §3

| SMILES | inhibition [1] | pIC50 [2] | pIC50 [3] | pIC50 [4] | further results |
| --- | --- | --- | --- | --- | --- |
| CC(C)C[C@H](NC(=O)[C@H](Cc1ccccc1)NC(=O)CC(NC(=O)c1ccco1)c1ccccc1)C(=O)[C@@]1(C)CO1 (some centres undefined) | 42.3% | – | – | – | – |
| CC(C)C[C@H](NC(=O)[C@H](Cc1ccccc1)NC(=O)CC(NC(=O)c1cccnc1)c1ccccc1)C(=O)[C@@]1(C)CO1 (some centres undefined) | 85.8% | 6.47 | 5.33 | 5.06 | – |
| CC(C)C[C@H](NC(=O)[C@H](Cc1ccccc1)NC(=O)CC(NC(=O)c1ccc(C#N)cc1)c1ccccc1)C(=O)[C@@]1(C)CO1 (some centres undefined) | 72% | 6.44 | 6.39 | 6.21 | – |
| CC(C)C[C@H](NC(=O)c1cccnc1)C(=O)NC(CC(=O)N[C@@H](CC(C)C)C(=O)[C@@]1(C)CO1)c1ccccc1 (some centres undefined) | 0.84% | – | – | – | – |
| CC(C)C[C@H](NC(=O)[C@H](Cc1ccccc1)NC(=O)c1cnccn1)B(O)O [BORTEZOMIB] | – | – | 8.10 | 7.96 | – |
| CC(C)C[C@H](NC(=O)c1ccccc1)C(=O)NC(CC(=O)N[C@@H](CC(C)C)C(=O)[C@@]1(C)CO1)c1ccccc1 (some centres undefined) | 6.42% | – | – | – | – |
| CC(C)C[C@H](NC(=O)[C@H](Cc1ccccc1)NC(=O)CC(NC(=O)c1ccc2ccccc2c1)c1ccccc1)C(=O)[C@@]1(C)CO1 (some centres undefined) | 74.8% | 6.72 | 6.38 | 6.15 | – |
| CC(C)C[C@H](NC(=O)[C@H](Cc1ccccc1)NC(=O)CC(NC(=O)c1ccc(-c2ccccc2)cc1)c1ccccc1)C(=O)[C@@]1(C)CO1 (some centres undefined) | 47.3% | – | – | – | – |
| CC(C)C[C@H](NC(=O)[C@H](CCc1ccccc1)NC(=O)CN1CCOCC1)C(=O)N[C@@H](Cc1ccccc1)C(=O)N[C@@H](CC(C)C)C(=O)[C@@]1(C)CO1 [CARFILZOMIB] | – | – | 7.88 | 7.67 | – |
| CC(C)C[C@H](NC(=O)c1ccc(F)cc1)C(=O)NC(CC(=O)N[C@@H](Cc1ccccc1)C(=O)[C@@]1(C)CO1)c1ccccc1 (some centres undefined) | 1.43% | – | – | – | – |
| CC(C)C[C@H](NC(=O)CC(NC(=O)[C@H](Cc1ccccc1)NC(=O)c1ccccc1)c1ccccc1)C(=O)[C@@]1(C)CO1 (some centres undefined) | 0.3% | – | – | – | – |
| CC(C)C[C@H](NC(=O)[C@H](Cc1ccccc1)NC(=O)C[C@@H](NC(=O)c1ccc(C(F)(F)F)cc1)c1ccccc1)C(=O)[C@@]1(C)CO1 | 84.4% | 6.77 | 6.47 | 6.64 | – |
| COc1ccc(C(=O)N[C@@H](Cc2ccccc2)C(=O)NC(CC(=O)N[C@@H](CC(C)C)C(=O)[C@@]2(C)CO2)c2ccccc2)cc1 (some centres undefined) | 0.3% | – | – | – | Activity [5]: inactive; Activity [6]: inactive |
| COc1ccc(C(=O)N[C@@H](CC(C)C)C(=O)NC(CC(=O)N[C@@H](CC(C)C)C(=O)[C@@]2(C)CO2)c2ccccc2)cc1 (some centres undefined) | 0.56% | – | – | – | – |
| CC(C)C[C@H](NC(=O)c1ccccc1)C(=O)NC(CC(=O)N[C@@H](Cc1ccccc1)C(=O)[C@@]1(C)CO1)c1ccccc1 (some centres undefined) | 1.56% | – | – | – | – |
| CC(C)C[C@H](NC(=O)CC(NC(=O)[C@H](Cc1ccccc1)NC(=O)c1cnccn1)c1ccccc1)C(=O)[C@@]1(C)CO1 (some centres undefined) | 1.51% | – | – | – | – |
| CC(C)C[C@H](NC(=O)[C@H](Cc1ccccc1)NC(=O)CC(NC(=O)CN1CCOCC1)c1ccccc1)C(=O)[C@@]1(C)CO1 (some centres undefined) | 40% | – | – | – | – |

| SMILES | inhibition [1] | pIC50 [2] | pIC50 [3] | pIC50 [4] | further results |
| --- | --- | --- | --- | --- | --- |
| CC(C)C[C@H](NC(=O)c1cnccn1)C(=O)NC(CC(=O)N[C@@H](CC(C)C)C(=O)[C@@]1(C)CO1)c1ccccc1 (some centres undefined) | 9.01% | – | – | – | – |
| CC(C)C[C@H](NC(=O)c1cccnc1)C(=O)NC(CC(=O)N[C@@H](Cc1ccccc1)C(=O)[C@@]1(C)CO1)c1ccccc1 (some centres undefined) | 3.16% | – | – | – | – |
| CC(C)C[C@H](NC(=O)[C@H](Cc1ccccc1)NC(=O)CC(NC(=O)C1CCOCC1)c1ccccc1)C(=O)[C@@]1(C)CO1 (some centres undefined) | 69.5% | 6.20 | – | – | – |
| CC(C)C[C@H](NC(=O)[C@H](Cc1ccccc1)NC(=O)CC(NC(=O)c1cccs1)c1ccccc1)C(=O)[C@@]1(C)CO1 (some centres undefined) | 62.5% | 6.02 | – | – | – |
| CC(C)C[C@H](NC(=O)c1ccc(F)cc1)C(=O)NC(CC(=O)N[C@@H](CC(C)C)C(=O)[C@@]1(C)CO1)c1ccccc1 (some centres undefined) | 5.46% | – | – | – | – |
| CC(C)C[C@H](NC(=O)[C@H](Cc1ccccc1)NC(=O)CC(NC(=O)c1ccc(F)cc1)c1ccccc1)C(=O)[C@@]1(C)CO1 (some centres undefined) | 87.7% | 6.42 | 5.81 | 5.63 | – |
| CC(C)C[C@H](NC(=O)[C@H](Cc1ccccc1)NC(=O)C[C@H](NC(=O)c1ccc2ccccc2c1)c1ccccc1)C(=O)[C@@]1(C)CO1 | 11.8% | – | – | – | – |
| CC(C)C[C@H](NC(=O)[C@H](Cc1ccccc1)NC(=O)CC(NC(=O)c1ccccc1)c1ccccc1)C(=O)[C@@]1(C)CO1 (some centres undefined) | 88.5% | 6.36 | 5.77 | 5.57 | – |
| CC(C)C[C@H](NC(=O)[C@H](Cc1ccccc1)NC(=O)C[C@@H](NC(=O)c1ccc2ccccc2c1)c1ccccc1)C(=O)[C@@]1(C)CO1 | 86.1% | 6.96 | 6.64 | 6.77 | Activity [5]: Active; Activity [6]: Active |
| CC(C)C[C@H](NC(=O)[C@H](Cc1ccccc1)NC(=O)C[C@H](NC(=O)c1ccc(C(F)(F)F)cc1)c1ccccc1)C(=O)[C@@]1(C)CO1 | 25.6% | – | – | – | – |
| CC(C)C[C@H](NC(=O)[C@H](Cc1ccccc1)NC(=O)CC(NC(=O)c1ccc(C(F)(F)F)cc1)c1ccccc1)C(=O)[C@@]1(C)CO1 (some centres undefined) | 76% | 6.66 | 6.49 | 6.02 | – |
| CC(C)C[C@H](NC(=O)CC(NC(=O)[C@H](Cc1ccccc1)NC(=O)c1ccc(F)cc1)c1ccccc1)C(=O)[C@@]1(C)CO1 (some centres undefined) | 0.37% | – | – | – | – |
| CC(C)C[C@H](NC(=O)CC(NC(=O)[C@H](Cc1ccccc1)NC(=O)c1cccnc1)c1ccccc1)C(=O)[C@@]1(C)CO1 (some centres undefined) | 0.48% | – | – | – | – |
| COc1ccc(C(=O)N[C@@H](CC(C)C)C(=O)NC(CC(=O)N[C@@H](Cc2ccccc2)C(=O)[C@@]2(C)CO2)c2ccccc2)cc1 (some centres undefined) | 0.39% | – | – | – | – |
| CC(C)C[C@H](NC(=O)c1cnccn1)C(=O)NC(CC(=O)N[C@@H](Cc1ccccc1)C(=O)[C@@]1(C)CO1)c1ccccc1 (some centres undefined) | 8.7% | – | – | – | – |
| CC(C)C[C@H](NC(=O)[C@H](Cc1ccccc1)NC(=O)CC(NC(=O)c1cnccn1)c1ccccc1)C(=O)[C@@]1(C)CO1 (some centres undefined) | 48.6% | – | – | – | – |
| COc1ccc(C(=O)NC(CC(=O)N[C@@H](Cc2ccccc2)C(=O)N[C@@H](CC(C)C)C(=O)[C@@]2(C)CO2)c2ccccc2)cc1 (some centres undefined) | 84.1% | 6.47 | 5.94 | 5.87 | – |
